Reference: ChEMBL document CHEMBL2429747, “Synthesis and biological evaluation of α-galactosylceramide analogues with heteroaromatic rings and varying positions of a phenyl group in the sphingosine backbone” (J Med Chem, 2013)
Activity calls are given as the source filed them. The calls are words filed in the database; no cut-off is given here.

Assays:
[1] = system: HMNC; experiment: Immunomodulatory activity in wild type C57BL/6 mouse HMNC cells assessed as reduction in IL-17 secretion at 25 nM after 72 hrs by ELISA; type: functional, cell-based
In short: (§1)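 Hepatic mononuclear cells from C57BL/6 mice were isolated on Percoll and grown in RPMI-1640 with 10% FBS, L-glutamine and 2-mercaptoethanol. Cells (2 × 10^5) were stimulated 72 h with 25 nM glycolipid. Supernatant cytokines were measured by sandwich ELISA: overnight 4 °C sample incubation, biotinylated antibody, streptavidin-HRP, TMB, A450. Assays were run in triplicate and repeated 2−3 times; mean ± SD.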

[2] = system: HMNC; experiment: Immunomodulatory activity in wild type C57BL/6 mouse HMNC cells assessed as reduction in IFN-gamma secretion at 25 nM after 72 hrs by ELISA; type: functional, cell-based; in short: as §1
[3] = system: HMNC; experiment: Immunomodulatory activity in wild type C57BL/6 mouse HMNC cells assessed as increase in IL-4 secretion at 25 nM after 72 hrs by ELISA; type: functional, cell-based; in short: as §1
[4] = system: Mus musculus; experiment: Immunomodulatory activity in PMA- and ionomycin-stimulated wild type C57BL/6 mouse HMNC cells assessed as reduction in IL-17 cytokine in cell culture supernatant at 2 ug, ip administered as single dose measured 22 days post immunization by ELISA relative to vehicle-treated control; type: functional, organism-based
In short: (§2)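 Spinal cord mononuclear cells were isolated at day 22 by Percoll gradient and restimulated 4 h with PMA 50 ng/mL plus ionomycin 1 μg/mL. Supernatant cytokines were measured by sandwich ELISA using capture antibody, biotinylated detection antibody, streptavidin-HRP and TMB. Data are mean ± SD of individual mice, n = 3−4/group.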

[5] = system: Mus musculus; experiment: In vivo immunomodulatory activity in wild type C57BL/6 mouse assessed as IL-4 level in serum at 2 ug, iv administered as single dose measured at >2 hrs; type: functional, organism-based
In short: (§3)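 Mice were given a single intravenous injection of 2 μg glycolipid, and serum was collected at set times after injection. Serum cytokines were measured by sandwich ELISA: plates coated with anti-cytokine antibody and blocked with 1% BSA, serum incubated overnight at 4 °C, then biotinylated antibody, streptavidin-HRP and TMB, with absorbance read at 450 nm.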

[6] = system: Mus musculus; experiment: Immunomodulatory activity in PMA- and ionomycin-stimulated wild type C57BL/6 mouse HMNC cells assessed as inhibition of Th17 differentiation of MOG-specific CD4+ T cells at 2 ug, ip administered as single dose measured 22 days post immunization by brefeldin A staining-based flow cytometric analysis; type: functional, organism-based
In short: (§4)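 At 22 days post-immunization, mice were perfused with cold PBS. Lumbar spinal cord was minced, digested and homogenized, and mononuclear cells were taken from the 30−70% Percoll interface. Cells were restimulated 4 h with PMA 50 ng/mL and ionomycin 1 μg/mL, with brefeldin A 1 μg/mL for the last 2 h. Cells were surface-stained, fixed in 4% PFA, permeabilized with Triton buffer, stained for CD4, IL-17 and IFN-γ, and analyzed by flow cytometry.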

[7] = species on record: Mus musculus; experiment: Antiautoimmune disease activity in wild type C57BL/6 mouse experimental autoimmune encephalitis model assessed as reduction in disease pathogenicity at 2 ug, […] as single dose measured up to 30 days; type: functional, organism-based
In short: (§5)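 Wild-type B6 mice received 2D2 TCR-transgenic lymphocytes containing 1 × 10^6 Va3.2+Vβ11+ CD4+ T cells via the tail vein. After 24 h, mice were immunized sc in each flank with 200 μg MOG35−55 in incomplete Freund's adjuvant with 200 μg M. tuberculosis. Pertussis toxin was given ip on day 0 and day 2. A single 2 μg dose was mixed into the antigen emulsion at immunization. EAE clinical score was followed; n = 8/group from two experiments, mean ± SEM.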

[8] = species on record: Mus musculus; experiment: Antiautoimmune disease activity in wild type C57BL/6 mouse experimental autoimmune encephalitis model assessed as delay in disease onset at 2 ug, […] as single dose measured up to 30 days; type: functional, organism-based; in short: as §5
[9] = system: Mus musculus; experiment: Immunomodulatory activity in PMA- and ionomycin-stimulated wild type C57BL/6 mouse HMNC cells assessed as inhibition of Th1 differentiation of MOG-specific CD4+ T cells at 2 ug, ip administered as single dose measured 22 days post immunization by brefeldin A staining-based flow cytometric analysis; type: functional, organism-based; in short: as §4
[10] = system: Mus musculus; experiment: In vivo immunomodulatory activity in wild type C57BL/6 mouse assessed as IL-4 level in serum at 2 ug, iv administered as single dose measured at 2 hrs; type: functional, organism-based; in short: as §3
[11] = system: Mus musculus; experiment: Immunomodulatory activity in PMA- and ionomycin-stimulated wild type C57BL/6 mouse HMNC cells assessed as reduction in IFN-gamma cytokine in cell culture supernatant at 2 ug, ip administered as single dose measured 22 days post immunization by ELISA relative to vehicle-treated control; type: functional, organism-based; in short: as §2
[12] = system: Mus musculus; experiment: In vivo immunomodulatory activity in wild type C57BL/6 mouse assessed as decrease in IFN-gamma level in serum at 2 ug, iv administered as single dose measured after 12 to 24 hrs; type: functional, organism-based; in short: as §3
[13] = system: Mus musculus; experiment: In vivo immunomodulatory activity in wild type C57BL/6 mouse assessed as decrease in IL-17 level in serum at 2 ug, iv administered as single dose measured at 12 to 24 hrs; type: functional, organism-based; in short: as §3
[14] = system: Mus musculus; experiment: Antiautoimmune disease activity in wild type C57BL/6 mouse experimental autoimmune encephalitis model assessed as reduction in mononuclear cells infiltration into white matter at 2 ug, ip administered as single dose measured on day 18 post immunization by H & E staining-based analysis relative to vehicle-treated control; type: functional, organism-based

Structure (SMILES)	Activity [1]	Activity [2]	Activity [3]	Activity [4]	Activity [5]	Activity [6]	Activity [7]	Activity [8]	Activity [9]	Activity [10]	Activity [11]	Activity [12]	Activity [13]	Activity [14]
CCCCCCCCCCCCCCCCCCCCCCCCCC(=O)N[C@@H](CO[C@H]1O[C@H](CO)[C@H](O)[C@H](O)[C@H]1O)[C@H](O)[C@H](O)c1cnn(Cc2ccc(CCCCCC)cc2)c1	Active	Active	Active											
CCCCCCCCCCCCCCCCCCCCCCCCCC(=O)N[C@@H](CO[C@H]1O[C@H](CO)[C@H](O)[C@H](O)[C@H]1O)[C@H](O)[C@H](O)CCCCCCCCCCCCCC				inactive	inactive	inactive	Active	inactive	inactive	Active	inactive	inactive		
CCCCCCCCCCCCCCCCCCCCCCCCCC(=O)N[C@@H](CO[C@H]1O[C@H](CO)[C@H](O)[C@H](O)[C@H]1O)[C@H](O)[C@H](O)c1cnn(CCCCCc2ccc(CC)cc2)c1	Active	Active	Active											
CCCCCCCCCCCCCCCCCCCCCCCCCC(=O)N[C@@H](CO[C@H]1O[C@H](CO)[C@H](O)[C@H](O)[C@H]1O)[C@H](O)[C@H](O)c1cnn(CCCCCCCc2ccccc2)c1	Active	Active	Active											
CCCCCCCCCCCCCCCCCCCCCCCCCC(=O)N[C@@H](CO[C@H]1O[C@H](CO)[C@H](O)[C@H](O)[C@H]1O)[C@H](O)[C@H](O)c1cnn(CCCCCCc2ccc(C)cc2)c1	Active	Active	Active											
CCCCCCCCCCCCCCCCCCCCCCCCCC(=O)N[C@@H](CO[C@H]1O[C@H](CO)[C@H](O)[C@H](O)[C@H]1O)[C@H](O)[C@H](O)c1cnn(CCc2ccc(CCCCC)cc2)c1	inactive	inactive	inactive											
CCCCCCCCCCCCCCCCCCCCCCCCCC(=O)N[C@@H](CO[C@H]1O[C@H](CO)[C@H](O)[C@H](O)[C@H]1O)[C@H](O)[C@H](O)c1cnn(CCCc2ccc(CCCC)cc2)c1	Active	Active	Active	Active	inactive	Active	Active	Active	Active	Active	Active	inactive	Active	Active
CCCCCCCCCCCCCCCCCCCCCCCCCC(=O)N[C@@H](CO[C@H]1O[C@H](CO)[C@H](O)[C@H](O)[C@H]1O)[C@H](O)[C@H](O)c1cnn(CCCCc2ccc(CCC)cc2)c1	Active	Active	Active											
